Assay outcomes (PubChem)
Hits are enriched below; roughly 4.8% of the tested compounds scored in any of these assays.
PAFAH2 FP inh: PAFAH2 (human) inhibition. Q99487. recombinant PAFAH2, FP-rhodamine activity probe, fluorescence polarization. inhibition, % at 3.39 µM. hit rate 0.99% among 340,000;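 active means inhibition above the mean over all tested compounds plus 3 SD, cut at about 30% in these data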;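 further: inhibitors block probe labeling of enzyme so polarization drops; 0% = enzyme with DMSO and 100% = wells lacking PAFAH2 protein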
PAFAH1B2 FP inh: inhibitors of human PAFAH1B2; inhibition, % at 3.39 µM; recombinant PAFAH1B2, FP-rhodamine activity probe, fluorescence polarization; AID 492953; hit rate 1.2% among 340,000; P68402;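 active means inhibition above the mean of all tested compounds plus 3 SD, cut at about 24% in these data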;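 further: 0% = enzyme with DMSO and 100% = wells lacking PAFAH1B2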
Target sequence (P68402 whole entry, looked up): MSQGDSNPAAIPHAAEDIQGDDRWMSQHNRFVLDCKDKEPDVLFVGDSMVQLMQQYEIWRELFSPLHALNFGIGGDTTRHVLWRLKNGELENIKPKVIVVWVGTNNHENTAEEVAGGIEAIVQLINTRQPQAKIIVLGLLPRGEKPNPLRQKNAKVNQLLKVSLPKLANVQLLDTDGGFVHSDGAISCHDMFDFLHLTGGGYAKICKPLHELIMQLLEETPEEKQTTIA
GRIN3A LBD mod: modulators (binders) of human NR3A ligand-binding domain; NR3A LBD differential scanning fluorimetry, Tm shift; 0% = protein alone, 100% = glycine-bound protein; Tm shift relative to glycine control, % at 25 µM; hit rate 2.5% among 340,000; AID 1259313;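 active means melting temperature shift of at least 10% of the positive control shift, at one fixed dose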
PAFAH1B3 inh: blocks human PAF acetylhydrolase 1B catalytic subunit 3. hit rate 0.28% among 340,000. recombinant PAFAH1B3, FP-rhodamine probe, fluorescence polarization. inhibition, % at 3.39 µM. Q15102;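 active means inhibition above the screen-wide average of all tested compounds plus 3 SD, cut at about 25% in these data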;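 further: 0% = enzyme with DMSO only and 100% = wells lacking PAFAH1B3 protein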
Target sequence (Q15102 whole entry, looked up): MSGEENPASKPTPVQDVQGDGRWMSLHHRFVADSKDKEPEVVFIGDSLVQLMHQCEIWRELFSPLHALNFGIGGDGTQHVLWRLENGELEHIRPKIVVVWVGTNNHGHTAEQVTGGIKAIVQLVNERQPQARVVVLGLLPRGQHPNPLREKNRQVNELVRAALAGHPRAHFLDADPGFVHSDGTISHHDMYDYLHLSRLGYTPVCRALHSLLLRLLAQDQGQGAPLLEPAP
UCH37 inh: blocks the human deubiquitinase UCH37; Q9Y5K5; purified proteasome/UCH37, Ub-AMC cleavage fluorescence; inhibition, % (test concentration not listed); hit rate 0.33% among 330,000;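 active means mean inhibition over replicate wells above about 20%, limit read from the data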;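 further: 0% = compound-free wells with enzyme and 100% = wells lacking proteasome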
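Test system – human UCH37 enzyme supplied as purified proteasome complex · Incubation – 30 min preincubation with enzyme, 25 min cleavage at room temperature · Detection – AMC fluorescence from Ub-AMC cleavage, excitation 355 nm, emission 460 nm · Benchmarks – no-proteasome wells (full inhibition) and compound-free wells (no inhibition)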
pPAFAH FP inh: inhibitors of human plasma PAF acetylhydrolase (pPAFAH); hit rate 1.5% among 330,000; recombinant pPAFAH, FP-rhodamine probe fluorescence polarization; inhibition, % at 3.39 µM;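 active means inhibition above the mean inhibition across the screen plus 3 SD, cut at about 25% in these data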;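 further: inhibitors block binding of the rhodamine activity-based probe so polarization drops; 0% = enzyme with DMSO and 100% = wells lacking pPAFAH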
* hit, by the source's call; i = inactive; / = no result given.

SMILES	PAFAH2 FP inh	PAFAH1B2 FP inh	GRIN3A LBD mod	PAFAH1B3 inh	UCH37 inh	pPAFAH FP inh
O=C(Nc1cccc(C(F)(F)F)c1)c1cc2c(s1)-c1ccccc1OC2	-5.7	-9.1	36.6*	-5.9	i	2.4
Cc1ccc(-c2nc(CN3CCN(C(=O)C4CCCO4)CC3)cs2)cc1 (centres undefined)	-3.3	-4.4	11.1*	-0.1	2.0	0.2
COc1ccccc1NC(=O)c1ccc(NC(=O)c2ccco2)cc1	-3.3	5.5	-4.3	8.6	3.8	0.6
CN(C)c1ccc(NC(=O)c2ccc(COc3cccc(Cl)c3)o2)cc1	23.3	4.3	-3.4	4.5	-0.4	26.7*
CCCCC(CC)Cn1c(O)c(/C=C2\C=NN=C2c2ccccc2)sc1=S (centres undefined)	-17.6	-6.2	21.3*	-9.3	4.9	-2.2
Nc1ccc(-c2nc3ccc(N)cc3[nH]2)cc1	1.9	7.2	9.1	10.2	i	4.2
CCOC(=O)/C(C#N)=C/Nc1ccccc1NS(=O)(=O)c1ccc(C)c(C)c1	0.7	2.6	1.6	3.6	2.4	1.1
Cc1ccc(C(=O)Oc2ccc([N+](=O)[O-])cc2)cc1S(=O)(=O)N1CCCCCC1	-3.3	4.2	12.7*	-2.3	2.5	9.9
Oc1ccccc1-c1nnc(-c2ccc(C(F)(F)F)cc2)o1	13.7	-1.7	1.5	2.4	-69.6	-5.2
O=C(CCSc1ccc(Cl)cc1)NC1CCCC1	-1.7	25.7*	0.5	9.8	1.4	4.6
O=C(Nc1nc2ccc(F)cc2s1)c1cccs1	19.2	-4.5	16.4*	6.5	-18.2	7.3
COc1ccc(Nc2nc3ccccc3nc2NS(=O)(=O)c2cccs2)cc1	7.2	3.4	21.7*	6.1	-5.6	27.1*
N#CC12CCCCC1CC1CCCCC1(C#N)N2Cc1ccccn1 (centres undefined)	6.2	4.4	10.2*	7.4	5.3	-7.3
COc1cc2c(cc1NC(=S)Nc1cccc(C)c1)oc1ccccc12	-4.0	0.2	26.1*	6.4	-1.9	0.9
CC(C)CNC(=O)COC(=O)c1ccc([N+](=O)[O-])cc1Cl	14.9	3.1	-1.9	3.6	6.5	29.4*
CCOc1ccc(OCCCC(=O)NCCc2ccc(OC)cc2)cc1	-2.1	10.6	33.9*	3.9	-2.0	-0.6
Cc1ccc(CN2CCN(N=C/C=C/c3ccccc3[N+](=O)[O-])CC2)cc1	/	/	/	/	4.6	/
O=C(Nc1nccs1)c1ccc(NC(=O)c2ccco2)cc1	-5.3	0.6	10.2*	1.2	3.7	-12.1
O=c1[nH]c2cc(Br)cnc2nc1C=C(O)c1ccc(F)cc1	/	/	/	/	7.7	/
COc1ccc(/C=N/Nc2nccnc2Cl)cc1	1.8	8.4	12.1*	11.3	/	-0.2
COc1ccccc1C=NNC(=O)C(=O)NCc1cccnc1	/	/	/	/	4.5	/
CC(=NNC(=O)c1nnn(-c2nonc2N)c1-c1ccccc1)c1ccc2c(c1)OCO2	/	/	/	/	-99.3	/
COc1ccc(C(C)=NOCC(=O)N=Nc2c(O)[nH]c3ccc(Br)cc23)cc1	/	/	/	/	6.9	/
CCOc1ccc(NC(=O)Nc2ccc3c(c2)nnn3C)cc1	2.8	2.6	16.4*	0.9	-1.2	0.7
CC1=CC(C)(C)N(C(=O)CN2C(=O)CCC2=O)c2ccc(C)cc21	1.5	-1.8	-1.6	-7.3	5.5	4.0
SMILES	PAFAH2 FP inh	PAFAH1B2 FP inh	GRIN3A LBD mod	PAFAH1B3 inh	UCH37 inh	pPAFAH FP inh
Cn1cc(C(Cc2ccccc2)=NO)c2ccccc21	/	/	/	/	0.0	/
C[C@H]1CN(S(=O)(=O)c2c(F)cccc2F)CCN1S(=O)(=O)c1ccc2c(c1)OCCO2	-2.9	-1.9	10.6*	-0.2	2.7	-1.5
Oc1cccc(/C=N/N(Cc2ccccc2)c2ccccc2)c1	-1.0	4.1	16.0*	7.7	/	4.3
CCNC(=S)N(Cc1ccccc1)Cc1nc2ccccc2c(=O)[nH]1	8.3	4.0	10.0*	6.0	-49.2	-3.0
COc1ccc(C(=O)COC(=O)c2ccc(OC)c(OC)c2)cc1OC	2.7	-2.8	-3.9	2.4	2.1	4.8
COc1ccc(C)cc1NC(=O)C(NCC1CCCO1)c1ccccc1 (centres undefined)	-1.8	5.5	14.8*	5.4	1.1	-2.6
